According to ChEMBL document CHEMBL1154830, “A beta-carboline alkaloid from the Papua New Guinea marine sponge hyrtios reticulatus” (J Nat Prod, 2010):
In brackets after ≈: the same amount, converted by molar mass. Activity calls are given as the source filed them. No cut-off for these calls is given here.

Experiments:
HeLa [1] = test: Cytotoxicity against human HeLa cells at 230 uM after 24 hrs; type: functional
In short: (§1)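 HeLa cells plated at 1500 cells/well and held overnight at 37 °C, 5% CO2, then compound pinned in. After 24 h, fixed in 4% formaldehyde for 20 min, permeabilized with 0.5% Triton X-100 in PBS for 10 min and blocked. Actin stained with rhodamine-phalloidin for 20 min and DNA with Hoechst 33342.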

HT-29 = test: Cytotoxic activity against human HT-29 cells after 96 hrs by luminescent cell viability assay; type: functional, cell-based; settings: HT-29, 96 h
In short: (§2)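 Cells in 96-well plates grown without compound or with continuous exposure to 1.5–50,000 nM test compound for 96 h. Growth read by CellTiter-Glo luminescence. IC50 is the concentration giving 50% growth inhibition relative to untreated cells. Two separate replicate experiments.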

OVCAR-5 = test: Cytotoxic activity against human OVCAR5 cells after 96 hrs by luminescent cell viability assay; type: functional, cell-based; settings: OVCAR-5, 96 h
U-937 = test: Cytotoxic activity against human U937 cells after 96 hrs by luminescent cell viability assay; type: functional, cell-based; settings: U-937, 96 h
NCI-H460 = test: Cytotoxic activity against human H460 cells after 96 hrs by luminescent cell viability assay; type: functional, cell-based; settings: NCI-H460, 96 h; in short: as §2
BT-549 = test: Cytotoxic activity against human BT549 cells after 96 hrs by luminescent cell viability assay; type: functional, cell-based; settings: BT-549, 96 h; in short: as §2
HeLa [2] = test: Cytotoxicity against human HeLa cells assessed as disruption of cytoskeleton at 230 uM after 24 hrs by rhodamine-phalloidin staining method; type: functional, cell-based; in short: as §1
DU-145 = test: Cytotoxic activity against human DU145 cells after 96 hrs by luminescent cell viability assay; type: functional, cell-based; settings: DU-145, 96 h; in short: as §2
HeLa [3] = test: Cytotoxicity against human HeLa cells assessed as nuclear blebbing at 230 uM after 24 hrs by hoechst 33342 staining method; type: functional, cell-based; in short: as §1
HCC 2998 = test: Cytotoxic activity against human HCC2998 cells after 96 hrs by luminescent cell viability assay; type: functional, cell-based; settings: HCC 2998, 96 h
MDA-MB-435 = test: Cytotoxic activity against human MDA-MB-435 cells after 96 hrs by luminescent cell viability assay; type: functional, cell-based; settings: MDA-MB-435, 96 h
UACC-257 = test: Cytotoxic activity against human UACC257 cells after 96 hrs by luminescent cell viability assay; type: functional, cell-based; settings: UACC-257, 96 h
SF-539 = test: Cytotoxic activity against human SF539 cells after 96 hrs by luminescent cell viability assay; type: functional, cell-based; settings: SF-539, 96 h
[4] = Cytotoxic activity against human H522-T1 cells after 96 hrs by luminescent cell viability assay; type: functional, cell-based; settings: H522-T1, 96 h
SR = test: Cytotoxic activity against human SR cells after 96 hrs by luminescent cell viability assay; type: functional, cell-based
MCF7 = test: Cytotoxic activity against human MCF7 cells after 96 hrs by luminescent cell viability assay; type: functional, cell-based; settings: MCF7, 96 h

Structure (SMILES): O=C(O)c1cc2c([nH]c3ccc(O)cc32)c(C(=O)c2c[nH]cn2)n1 [HYRTIOCARBOLIN]
- inhibition at 230 µM (HeLa [1]): 57%
- IC50 (HT-29): > 50 µg/mL
- IC50 (OVCAR-5): > 50 µg/mL
- IC50 (U-937): 1.5 µg/mL (≈ 4.65 µM)
- IC50 (NCI-H460): 17 µg/mL (≈ 52.7 µM)
- IC50 (BT-549): 45 µg/mL (≈ 140 µM)
- Activity (HeLa [2]): Active
- IC50 (DU-145): 34 µg/mL (≈ 105 µM)
- Activity (HeLa [3]): Active
- IC50 (HCC 2998): > 50 µg/mL
- IC50 (MDA-MB-435): 3 µg/mL (≈ 9.31 µM)
- IC50 (UACC-257): > 50 µg/mL
- IC50 (SF-539): > 50 µg/mL
- IC50 [4]: 1.2 µg/mL (≈ 3.72 µM)
- IC50 (SR): > 50 µg/mL
- IC50 (MCF7): > 50 µg/mL
